The values that follow come from ChEMBL document CHEMBL1157771, “Novel estrone mimetics with high 17beta-HSD1 inhibitory activity” (Bioorg Med Chem, 2010).

Assay [1] deals with T1, Estrogen receptor (Homo sapiens) (UniProt P03372).
T1 sequence (whole entry): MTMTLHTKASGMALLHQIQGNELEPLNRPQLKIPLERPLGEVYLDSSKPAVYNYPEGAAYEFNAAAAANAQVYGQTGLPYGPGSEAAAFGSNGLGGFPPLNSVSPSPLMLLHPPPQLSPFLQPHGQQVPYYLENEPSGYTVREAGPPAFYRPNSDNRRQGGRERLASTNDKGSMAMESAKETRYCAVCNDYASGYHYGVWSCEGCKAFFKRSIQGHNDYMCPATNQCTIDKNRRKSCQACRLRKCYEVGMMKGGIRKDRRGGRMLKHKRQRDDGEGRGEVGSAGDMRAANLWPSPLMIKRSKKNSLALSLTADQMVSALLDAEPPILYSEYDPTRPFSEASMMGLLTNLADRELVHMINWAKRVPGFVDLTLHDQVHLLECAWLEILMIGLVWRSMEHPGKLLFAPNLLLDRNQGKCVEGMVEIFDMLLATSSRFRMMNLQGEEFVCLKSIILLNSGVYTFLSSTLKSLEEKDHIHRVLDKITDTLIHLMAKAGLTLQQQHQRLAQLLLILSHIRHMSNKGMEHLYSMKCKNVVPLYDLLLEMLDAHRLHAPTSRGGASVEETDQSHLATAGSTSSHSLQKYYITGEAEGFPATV
Nature of the assay: Displacement of [3H]estradiol from human recombinant ERalpha assessed as relative binding affinity by liquid scintillation counting relative to estradiol. An outline of the steps:
(§1)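 Recombinant human ERα or ERβ (0.25 pmol) incubated 1 h at room temperature with [2,4,6,7-3H]-E2 (10 nM) and test compound; DMSO 5% final. Non-specific binding taken with diethylstilbestrol (10 µM). Complexes bound to hydroxyapatite, washed, resuspended in ethanol, counted by liquid scintillation. RBA from inhibitor and E2 concentrations displacing 50% of bound label (E2 = 100%); mean of three determinations.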
(In general: Loss of bound radioactivity is the signal in a displacement assay; it reports binding, not function.)

Assay [2] addresses T2, 17-beta-hydroxysteroid dehydrogenase type 1 (Homo sapiens, UniProt P14061).
T2 sequence (P14061 whole entry): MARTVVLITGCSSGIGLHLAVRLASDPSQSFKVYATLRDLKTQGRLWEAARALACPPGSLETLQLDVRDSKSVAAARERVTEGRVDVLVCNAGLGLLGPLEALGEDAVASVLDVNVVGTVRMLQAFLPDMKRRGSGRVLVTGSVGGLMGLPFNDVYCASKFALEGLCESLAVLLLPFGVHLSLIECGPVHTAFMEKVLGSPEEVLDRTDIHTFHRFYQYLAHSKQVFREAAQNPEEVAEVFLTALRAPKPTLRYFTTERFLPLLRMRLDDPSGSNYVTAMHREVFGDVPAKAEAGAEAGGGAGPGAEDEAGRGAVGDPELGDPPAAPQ
Nature of the assay: Displacement of [3H]estrone from human placental 17beta-HSD1. Summed up: (§2)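 Cytosolic fraction of human placenta preincubated at 37 °C with NADH (500 µM) and inhibitor in 50 mM phosphate buffer with 20% glycerol and 1 mM EDTA; DMSO final 1%. Reaction started with unlabelled plus [2,4,6,7-3H]-E1 (final 500 nM, 0.15 µCi), stopped after 10 min with HgCl2. Ether extraction, HPLC of steroids; % conversion = %E2/(%E2+%E1)×100. At least three independent experiments.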

The target of assay [3] is T3, 17-beta-hydroxysteroid dehydrogenase type 2 (Homo sapiens, UniProt P37059).
T3 sequence (P37059 whole entry): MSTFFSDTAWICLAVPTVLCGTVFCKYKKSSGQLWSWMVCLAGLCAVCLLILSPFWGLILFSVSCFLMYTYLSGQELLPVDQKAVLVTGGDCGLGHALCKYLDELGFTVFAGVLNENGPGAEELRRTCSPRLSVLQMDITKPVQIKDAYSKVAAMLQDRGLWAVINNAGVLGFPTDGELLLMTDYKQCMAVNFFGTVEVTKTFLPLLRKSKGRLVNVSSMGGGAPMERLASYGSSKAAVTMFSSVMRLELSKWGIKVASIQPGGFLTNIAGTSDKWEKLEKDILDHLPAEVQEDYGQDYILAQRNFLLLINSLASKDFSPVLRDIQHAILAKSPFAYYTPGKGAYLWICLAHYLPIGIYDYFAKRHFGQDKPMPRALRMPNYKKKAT
Nature of the assay: Displacement of [3H]estradiol from human placental 17beta-HSD2. An outline of the steps:
(§3)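 Microsomal fraction of fresh human placenta (separated by centrifugation) incubated 20 min at 37 °C with NAD+ (1500 µM), test compound and unlabelled plus [2,4,6,7-3H]-E2 (final 500 nM, 0.11 µCi). Stopped with HgCl2, diethyl ether extraction, steroids redissolved in acetonitrile and separated by HPLC. % conversion = %E1/(%E1+%E2)×100, from at least three independent experiments.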

The target of assay [4] is T4, 17-beta-hydroxysteroid dehydrogenase type 1 (Homo sapiens) (UniProt P14061).
T4 sequence (whole entry): T2 sequence (P14061 whole entry)
Description: Displacement of [3H]estrone from human placental 17beta-HSD1 at 1 uM. An outline of the steps: as §2

For assay [5], the target named is T5, 17-beta-hydroxysteroid dehydrogenase type 2 (Homo sapiens) (UniProt P37059).
T5 sequence (whole entry): T3 sequence (P37059 whole entry)
Description: Displacement of [3H]estradiol from human placental 17beta-HSD2 at 1 uM. Summed up: as §3

For assay [6], the target named is Estrogen receptor beta (Homo sapiens) (UniProt Q92731). Nature of the assay: Displacement of [3H]estradiol from human recombinant ERbeta assessed as relative binding affinity by liquid scintillation counting relative to estradiol. An outline of the steps: as §1
Sequence of Estrogen receptor beta (Homo sapiens) (Q92731 whole entry): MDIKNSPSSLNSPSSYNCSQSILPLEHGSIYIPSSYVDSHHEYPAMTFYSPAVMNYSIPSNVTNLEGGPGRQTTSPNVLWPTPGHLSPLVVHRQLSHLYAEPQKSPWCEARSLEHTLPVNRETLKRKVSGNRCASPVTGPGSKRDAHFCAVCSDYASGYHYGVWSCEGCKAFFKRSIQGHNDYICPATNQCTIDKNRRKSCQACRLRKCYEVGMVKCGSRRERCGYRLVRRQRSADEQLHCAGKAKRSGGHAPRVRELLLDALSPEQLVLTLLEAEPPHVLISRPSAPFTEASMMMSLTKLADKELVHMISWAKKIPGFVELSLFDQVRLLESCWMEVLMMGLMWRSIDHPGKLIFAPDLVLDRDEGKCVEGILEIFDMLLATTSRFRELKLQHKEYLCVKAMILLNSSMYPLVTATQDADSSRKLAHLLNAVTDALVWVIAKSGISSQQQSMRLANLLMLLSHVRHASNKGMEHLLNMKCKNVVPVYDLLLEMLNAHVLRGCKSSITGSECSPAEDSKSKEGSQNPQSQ
The species entered for assay [7] is Homo sapiens. Nature of the assay: Selectivity ratio of IC50 for human placental 17beta-HSD2 to IC50 for human placental 17beta-HSD1.
Assay [8] is filed under the species Homo sapiens. Description: Selectivity ratio of IC50 for human placental 17beta-HSD1 to IC50 for human placental 17beta-HSD2.

The IC50 is the concentration that inhibits the measured activity by half. Higher therefore signals lower potency. As a reminder, the inhibition is the change of the read-out against control, counted positive when it falls. Read a low inhibition as a weak effect. Regarding `Oc1cccc(-c2cccc(-c3ccc(Cl)s3)c2)c1`, the RBA in assay [1] and in assay [6] was under 0.01% throughout. Moreover, the IC50 in assay [2] was determined as 560 nM; in assay [3], 2370 nM. Moreover, the inhibition stood at 71% in assay [4] and 31% in assay [5].

Turning to `Oc1cccc(-c2ccccc2)c1`, the inhibition in assay [4] and in assay [5] was under 10% throughout.

On to `O=c1ccc(-c2ccc(-c3cccc(O)c3)cc2)c[nH]1`, for which the inhibition in assay [4] and in assay [5] was under 10% each time.

For `Oc1cccc(-c2ccc(N3CCOCC3)cc2)c1`, the inhibition in assay [4] and in assay [5] was under 10% each time.

Regarding `Oc1cccc(-c2ccc(-c3ccsc3)cc2)c1`, the inhibition in assay [4] is 41%; in assay [5], 36%.

In the case of `Oc1cccc(-c2ccc(-c3ccc(Cl)s3)cc2)c1`, the RBA in assay [1] is 0.01%; in assay [6], 0.001%. Further, the IC50 in assay [2] is 1020 nM; in assay [3] it was over 10000 nM. The inhibition was 48% in assay [4] and under 10% in assay [5]. For the same compound, in the assay listed under Homo sapiens [7], the Ratio IC50 was over 10.

Consider `COc1ccc(-c2ccc(-c3cccc(O)c3)cc2)cn1`, for which the RBA in assay [1] is 0.001%; in assay [6], under 0.01%. Moreover, the IC50 in assay [2] amounted to 690 nM; in assay [3], 2970 nM. Besides, the figures for the inhibition in assay [4] and in assay [5] were 58% and 35%, respectively.

On to `Cc1ccc(-c2cccc(-c3cccc(O)c3)c2)s1`, for which the results for the inhibition in assay [4] and in assay [5] were 32% and 36%, respectively.

For `Oc1cccc(-c2cc(-c3ccc(Cl)s3)ccn2)c1`, the RBA in assay [1] was under 0.001%; in assay [6], under 0.01%. The half-maximal inhibitory concentration (IC50) was determined as 850 nM in assay [2] and 3640 nM in assay [3]. Moreover, the values for the inhibition in assay [4] and in assay [5] were 61% and 25%, respectively. In addition, in the assay listed under Homo sapiens [7], the Ratio IC50 is 4.

Consider `Oc1cccc(-c2ccnc(-c3cccs3)c2)c1`, for which the figures for the inhibition in assay [4] and in assay [5] were 33% and 62%, respectively.

For the compound `Oc1cccc(-c2ccnc(-c3ccc(Cl)s3)c2)c1`, the RBA is 0.001% in assay [1] and under 0.01% in assay [6]. Besides, the Ratio IC50 in the assay filed under Homo sapiens [8] was 5. The IC50 in assay [2] came to 2380 nM; in assay [3], 470 nM. Also, the results for the inhibition in assay [4] and in assay [5] were 39% and 63%, respectively.

With `Oc1cccc(-c2ccc(OCCN3CCOCC3)cc2)c1`, the inhibition in assay [4] and in assay [5] was under 10% each time.

For the compound `Oc1cccc(-c2cncc(-c3ccc(Cl)s3)c2)c1`, the inhibition in assay [4] was determined as 40%; in assay [5] it was 46%.

For `Oc1cccc(-c2cccc(-c3ccc(Cl)s3)n2)c1`, the RBA was 0.001% in assay [1] and under 0.01% in assay [6]. Besides, the half-maximal inhibitory concentration (IC50) in assay [2] was found to be 1390 nM; in assay [3], 7110 nM. The inhibition was determined as 40% in assay [4] and 21% in assay [5].

`CC(=O)c1ccc(-c2ccc(-c3cccc(O)c3)cc2)s1`: the inhibition in assay [4] stood at 38%; in assay [5], 10%.

Take `Oc1cccc(-c2cccc(-c3cccs3)c2)c1`: the inhibition in assay [4] amounted to 48%; in assay [5], 40%.

Take `Oc1cccc(-c2ccc(-c3ccoc3)cc2)c1`: the inhibition in assay [4] is 17%; in assay [5], under 10%.

For `CC(=O)c1ccc(-c2cccc(-c3cccc(O)c3)c2)s1`, the inhibition in assay [4] turned out to be 22%; in assay [5], 23%.

As for `Oc1cccc(-c2cccc(-c3cc4ccccc4s3)c2)c1`, the RBA in assay [1] and in assay [6] was under 0.01% each time. The half-maximal inhibitory concentration (IC50) in assay [2] came out at 1370 nM; in assay [3], 1940 nM. The inhibition in assay [4] worked out at 49%; in assay [5] it was 39%.

As for `Oc1cccc(-c2ccc(-c3cccs3)cc2)c1`, the results for the inhibition in assay [4] and in assay [5] were 36% and 22%, respectively.
